Laboratory results as given in ChEMBL document CHEMBL1125449, “Substitution on the Phe3 aromatic ring in cyclic delta opioid receptor-selective dermorphin/deltorphin tetrapeptide analogues: electronic and lipophilic requirements for receptor affinity” (J Med Chem, 1992).
pKi: −log10 of the molar value. Positions of bridges follow the written chain, without caps; N, C: chain ends. Non-standard residues stand in square brackets, D forms with d. Residues, ends and D or L forms follow the SMILES beside them. Phe(4-NO2) = N[C@@H](Cc1ccc([N+](=O)[O-])cc1)C(=O)O; Phe(4-tBu) = CC(C)(C)c1ccc(C[C@H](N)C(=O)O)cc1; Phe(4-Cl) = N[C@@H](Cc1ccc(Cl)cc1)C(=O)O; Phe(3-F) = N[C@@H](Cc1cccc(F)c1)C(=O)O; Phe(4-F) = N[C@@H](Cc1ccc(F)cc1)C(=O)O; Phe(4-Me) = Cc1ccc(C[C@H](N)C(=O)O)cc1; Phe(2-F) = N[C@@H](Cc1ccccc1F)C(=O)O; mTyr = N[C@@H](Cc1cccc(O)c1)C(=O)O; Pen = CC(C)(S)[C@H](N)C(=O)O

How the values were obtained:
[1] = biological target: Opioid receptors; mu & delta (Homo sapiens) (UniProt P41143+P35372); experiment: Ratio of binding affinity towards mu receptor to delta receptor.; type: protein assay
[2] = biological target: T1, Kappa-type opioid receptor (Cavia porcellus, UniProt P41144); experiment: Compound was tested for the inhibition of [3H]- (U69,593) binding to Opioid receptor kappa 1 in guinea pig brain homogenates; type: tissue-based
Mu-type opioid receptor [3] = biological target: T2, Mu-type opioid receptor (Cavia porcellus, UniProt P97266); experiment: Compound was tested for the inhibition of [3H]- [D-Ala2, N-MePhe4, Gly5-ol]-enkephalin (DAMGO) binding to Opioid receptor mu 1 in guinea pig brain homogenates; type: tissue-based
[4] = biological target: Mu-type opioid receptor (Cavia porcellus) (UniProt P97266); experiment: Ratio of binding affinity towards opioid receptor mu to opioid receptor delta
[5] = biological target: T1, Kappa-type opioid receptor; experiment: Compound was tested for the inhibition of [3H]- (U69,593) binding to opioid receptor kappa in guinea pig brain homogenates; type: tissue-based
How it was run: (§1)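 Guinea pig brain membranes (washed, preincubated 37 °C 30 min to remove endogenous opioids) in 50 mM Tris pH 7.4. Test compound preincubated with membranes 15 min at 25 °C, then 0.9 nM [3H]U69,593 added and incubated 90 min at 25 °C. Nonspecific binding defined with 10 μM U69,593. Filtration, scintillation counting. 12 concentrations, triplicate. IC50 by regression; Ki from saturation-derived KD.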

Mu-type opioid receptor [6] = biological target: T2, Mu-type opioid receptor; experiment: Compound was tested for the inhibition of [3H]- [D-Ala2, N-MePhe4, Gly5-ol]-enkephalin (DAMGO) binding to opioid receptor mu in guinea pig brain homogenates; type: tissue-based
How it was run: as §1, with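 “0.6” for “0.9”, “[3H]DAMGO” for “[3H]U69,593”, “75” for “90”, “5” for “10”, “DAMGO.” for “U69,593.”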

Mu-type opioid receptor (Cavia porcellus), sequence (P97266 whole entry): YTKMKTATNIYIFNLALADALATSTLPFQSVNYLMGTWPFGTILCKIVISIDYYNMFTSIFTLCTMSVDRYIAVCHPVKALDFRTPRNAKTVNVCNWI
T2 sequence (P97266 whole entry): as above
T1 sequence (P41144 whole entry): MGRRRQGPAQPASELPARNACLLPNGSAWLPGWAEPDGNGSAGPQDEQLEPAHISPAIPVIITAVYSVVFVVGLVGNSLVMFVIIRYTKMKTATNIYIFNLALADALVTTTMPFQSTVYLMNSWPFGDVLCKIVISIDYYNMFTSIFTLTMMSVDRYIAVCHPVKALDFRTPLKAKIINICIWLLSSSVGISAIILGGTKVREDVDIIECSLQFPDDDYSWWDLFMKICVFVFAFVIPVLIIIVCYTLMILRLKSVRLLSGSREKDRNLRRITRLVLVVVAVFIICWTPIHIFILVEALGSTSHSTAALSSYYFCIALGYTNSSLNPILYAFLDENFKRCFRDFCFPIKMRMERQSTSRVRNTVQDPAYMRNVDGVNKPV
Opioid receptors; mu & delta (Homo sapiens), sequence (P35372 whole entry, looked up): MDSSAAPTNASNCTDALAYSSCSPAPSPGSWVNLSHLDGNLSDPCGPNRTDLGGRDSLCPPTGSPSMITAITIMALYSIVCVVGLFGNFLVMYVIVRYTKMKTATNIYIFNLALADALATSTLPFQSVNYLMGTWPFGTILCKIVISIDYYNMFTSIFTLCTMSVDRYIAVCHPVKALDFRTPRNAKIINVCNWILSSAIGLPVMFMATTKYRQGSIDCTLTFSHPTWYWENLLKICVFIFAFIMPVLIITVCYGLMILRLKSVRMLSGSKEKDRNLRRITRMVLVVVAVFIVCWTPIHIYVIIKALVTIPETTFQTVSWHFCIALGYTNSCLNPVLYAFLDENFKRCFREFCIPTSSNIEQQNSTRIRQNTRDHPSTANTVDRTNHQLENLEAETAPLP
Opioid receptors; mu & delta (Homo sapiens), sequence (P41143 whole entry, looked up): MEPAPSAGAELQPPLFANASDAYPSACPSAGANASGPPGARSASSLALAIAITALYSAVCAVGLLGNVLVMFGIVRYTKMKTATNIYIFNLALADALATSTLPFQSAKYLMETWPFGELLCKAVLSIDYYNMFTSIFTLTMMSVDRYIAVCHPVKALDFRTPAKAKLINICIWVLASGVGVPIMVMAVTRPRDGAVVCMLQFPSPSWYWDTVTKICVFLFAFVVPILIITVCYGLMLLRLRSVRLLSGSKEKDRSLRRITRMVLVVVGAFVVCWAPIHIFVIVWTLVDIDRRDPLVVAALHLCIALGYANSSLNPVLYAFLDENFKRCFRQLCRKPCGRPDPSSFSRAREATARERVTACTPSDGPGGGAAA

Row | SMILES | Ratio [1] | pKi [2] | pKi (Mu-type opioid receptor [3]) | Ratio [4] | pKi [5] | pKi (Mu-type opioid receptor [6])
1 | CC1(C)SSC[C@H](NC(=O)[C@@H](N)Cc2ccc(O)cc2)C(=O)N[C@@H](Cc2ccc(O)cc2)C(=O)N[C@@H]1C(=O)O (H-YCY[Pen]-OH; disulfide 2-4) | 135 | < 5.00 | 5.46 |  |  | 
2 | CC1(C)SSC[C@H](NC(=O)[C@@H](N)Cc2ccc(O)cc2)C(=O)N[C@@H](Cc2ccccc2F)C(=O)N[C@@H]1C(=O)O (H-YC[Phe(2-F)][Pen]-OH; disulfide 2-4) |  |  |  | 28.1 | < 5.00 | 7.04
3 | CC1(C)SSC[C@H](NC(=O)[C@@H](N)Cc2ccc(O)cc2)C(=O)N[C@@H](Cc2cccc(F)c2)C(=O)N[C@@H]1C(=O)O (H-YC[Phe(3-F)][Pen]-OH; disulfide 2-4) |  |  |  | 19.2 | < 5.00 | 7.26
4 | CC1(C)SSC[C@H](NC(=O)[C@@H](N)Cc2ccc(O)cc2)C(=O)N[C@@H](Cc2ccc(Cl)cc2)C(=O)N[C@@H]1C(=O)O (H-YC[Phe(4-Cl)][Pen]-OH; disulfide 2-4) |  |  |  | 334 | 5.00 | 6.49
5 | CC1(C)SSC[C@H](NC(=O)[C@@H](N)Cc2ccc(O)cc2)C(=O)N[C@@H](Cc2ccc(F)cc2)C(=O)N[C@@H]1C(=O)O (H-YC[Phe(4-F)][Pen]-OH; disulfide 2-4) | 146 | < 5.00 | 6.79 |  |  | 
6 | Cc1ccc(C[C@@H]2NC(=O)[C@@H](NC(=O)[C@@H](N)Cc3ccc(O)cc3)CSSC(C)(C)[C@@H](C(=O)O)NC2=O)cc1 (H-YC[Phe(4-Me)][Pen]-OH; disulfide 2-4) |  |  |  | 325 | < 5.00 | 5.76
7 | CC1(C)SSC[C@H](NC(=O)[C@@H](N)Cc2ccc(O)cc2)C(=O)N[C@@H](Cc2ccc([N+](=O)[O-])cc2)C(=O)N[C@@H]1C(=O)O (H-YC[Phe(4-NO2)][Pen]-OH; disulfide 2-4) | 82.5 | < 5.00 | 6.86 |  |  | 
8 | CC(C)(C)c1ccc(C[C@@H]2NC(=O)[C@@H](NC(=O)[C@@H](N)Cc3ccc(O)cc3)CSSC(C)(C)[C@@H](C(=O)O)NC2=O)cc1 (H-YC[Phe(4-tBu)][Pen]-OH; disulfide 2-4) | 15 | < 5.00 | 5.00 | 270 | < 5.00 | 5.00
9 | CC1(C)SSC[C@H](NC(=O)[C@@H](N)Cc2ccc(O)cc2)C(=O)N[C@@H](Cc2cccc(O)c2)C(=O)N[C@@H]1C(=O)O (H-YC[mTyr][Pen]-OH; disulfide 2-4) | 22.3 | < 5.00 | 5.47 | 76.6 | < 5.00 | 6.15
